Results pooled from the literature.
Target: Serine/threonine-protein kinase NLK (NLK, Homo sapiens, UniProt Q9UBE8)
Sequence (Q9UBE8 1-527, as in one of the studies): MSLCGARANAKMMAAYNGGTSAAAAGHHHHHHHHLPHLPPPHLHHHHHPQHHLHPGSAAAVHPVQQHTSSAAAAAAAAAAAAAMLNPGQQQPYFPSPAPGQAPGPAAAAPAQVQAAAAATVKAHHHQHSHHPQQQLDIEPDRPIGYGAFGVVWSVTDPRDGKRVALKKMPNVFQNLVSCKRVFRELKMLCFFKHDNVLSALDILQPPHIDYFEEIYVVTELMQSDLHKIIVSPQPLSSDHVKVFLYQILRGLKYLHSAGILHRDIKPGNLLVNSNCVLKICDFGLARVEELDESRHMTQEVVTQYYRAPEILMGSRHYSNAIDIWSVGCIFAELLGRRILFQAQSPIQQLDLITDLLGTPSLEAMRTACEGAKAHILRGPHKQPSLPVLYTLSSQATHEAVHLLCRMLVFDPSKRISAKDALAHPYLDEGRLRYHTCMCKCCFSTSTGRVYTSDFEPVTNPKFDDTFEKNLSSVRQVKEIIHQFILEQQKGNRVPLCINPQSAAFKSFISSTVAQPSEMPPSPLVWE

CC(C)(O)c1cncc(-c2nc3ccc(F)cc3n2C2CC2)c1 — remaining binding (cell-free assay, competition with immobilised ligand; 1 µM): 100%
O=C1Nc2ccc(Cl)cc2C1=Cc1cc(Cl)c(O)c(Cl)c1 — remaining signal (cell-free assay; 0.5 µM): 38.9%
NS(=O)(=O)c1cc(NC(=O)Cc2ccccc2)ccc1Oc1cccc(Cl)c1 — remaining binding (cell-free assay, competition with immobilised ligand; 1 µM): 100%
Cc1cnc(NC2CCOCC2)nc1-n1cnc(C(=O)NC(CN)c2cc(F)cc(Cl)c2)c1 (stereo not shown) — remaining activity (enzyme activity, inhibitor, radiometric; 1 µM): 47%
CCCS(=O)(=O)Nc1ccc(F)c(C(=O)c2c[nH]c3ncc(-c4ccc(Cl)cc4)cc23)c1F — inhibition (enzyme activity, inhibitor; 1 µM): < 10%
CC(=O)C1=C(C)N(c2cccc(C(F)(F)F)c2)C(=O)N[C@@H]1c1ccc(C#N)nc1 — remaining binding (cell-free assay, competition with immobilised ligand; 1 µM): 93%
CC(C)(O)[C@H]1CC[C@H](Nc2ccc3ncc(-c4cccc(C(F)(F)F)c4)n3n2)CC1 — remaining activity (enzyme activity, inhibitor; 1 µM): 93.3%
O=C(NCCCC1CCCCC1)c1ccc(CNC(=O)c2cnn(-c3ccccc3)c2C(F)(F)F)cc1 — remaining binding (cell-free assay, competition with immobilised ligand; 0.1 µM): 100%
Cc1sc(C(=O)NC2COC2)cc1-n1cc(NC(=O)Nc2c(F)cccc2Cl)cn1 — remaining activity (enzyme activity, inhibitor; 10 µM): 85.2%
Cc1ccc(C(=O)Nc2ccc(CN3CCN(C)CC3)c(C(F)(F)F)c2)cc1C#Cc1cnc2cccnn12 — remaining signal (cell-free assay; 23.5 nM): 52%
O=C(Nc1cnn(-c2csc(C(=O)NC3COC3)c2)c1)Nc1ccccc1Cl — remaining activity (enzyme activity, inhibitor; 5 µM): 99.5%
CCN(CC)CCNC(=O)c1c(C)[nH]c(/C=C2\C(=O)Nc3ccc(F)cc32)c1C — inhibition (enzyme activity, inhibitor; 0.3 µM): -7%
CCCOc1ccc(OC)c(F)c1C(=O)c1ccc(C(=O)N[C@@H]2CNC[C@H]2NC(=O)c2ccc3[nH]ncc3c2)cc1 — remaining activity (enzyme activity, inhibitor; 10 µM): 59%
Cn1cncc1C1=CN(c2ncnc3[nH]cnc23)CCS1 — inhibition (enzyme activity, inhibitor, radiometric; 50 nM): 19.6%
COc1cc(-c2cn(C3CCc4c(F)cccc4N(CC(F)(F)F)C3=O)nn2)ccc1-n1cnc(C)c1 (stereo not shown) — remaining binding (cell-free assay, competition with immobilised ligand; 1 µM): 100%
CCN(CC)c1ccc(C2=NNC(=O)CC2C)cc1[N+](=O)[O-] (stereo not shown) — remaining activity (enzyme activity, inhibitor; 10 µM): 105%
CC(C)(C)c1nc(-c2cccc(NS(=O)(=O)c3c(F)cccc3F)c2F)c(-c2ccnc(N)n2)s1 — remaining activity (enzyme activity, inhibitor, radiometric; 1 µM): 78%
O=S(=O)(NC1CCC(c2cc(F)ccc2F)(S(=O)(=O)c2ccc(Cl)cc2)CC1)C(F)(F)F (stereo not shown) — remaining binding (cell-free assay, competition with immobilised ligand; 1 µM): 100%
Cc1ccc(Nc2nccc(N(C)c3ccc4c(C)n(C)nc4c3)n2)cc1S(N)(=O)=O — inhibition (enzyme activity, inhibitor; 0.3 µM): 19%
